How the values were obtained:
PBL [1] = assay: Radioprotective activity in 2-Gy gamma irradiated human PBL assessed as incidence of micronuclei in 1000 binucleated cells at 1.8 uM treated for 2 to 19 hrs followed by compound washout measured after 72 hrs by cytochalasin-B-blocked micronucleus assay (reference value: 183 +/- 9.6); format: functional
Method in brief: (§1)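 Venous blood from five healthy male volunteers was γ-irradiated at 2 Gy (0.45 Gy/min) at room temperature and cultured. Compounds (0.8−7.4 μM final) were added 2 to 19 h after irradiation, at 37 °C. Cultures were then rinsed and moved to fresh RPMI 1640 for 72 h. Cytokinesis-block micronucleus assay: ≥1000 binucleated cells scored per sample (Countryman–Heddle criteria). Controls were non-treated irradiated cultures; one-way ANOVA with Tukey test.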

PBL [2] = assay: Toxicity in 2-Gy gamma irradiated human PBL assessed as cytokinesis-block proliferation index at 7 uM treated for 2 to 19 hrs followed by compound washout measured after 72 hrs (reference value: 1.6 +/- 0.1); format: cell-based
PBL [3] = assay: Radioprotective activity in 2-Gy gamma irradiated human PBL assessed as frequency of micronuclei at 3.5 uM treated for 2 to 19 hrs followed by compound washout measured after 72 hrs by cytochalasin-B-blocked micronucleus assay relative to control; format: functional; method in brief: as §1
PBL [4] = assay: Radioprotective activity in 2-Gy gamma irradiated human PBL assessed as incidence of micronuclei in 1000 binucleated cells at 7 uM treated for 2 to 19 hrs followed by compound washout measured after 72 hrs by cytochalasin-B-blocked micronucleus assay (reference value: 183 +/- 9.6); format: functional; method in brief: as §1
PBL [5] = assay: Radioprotective activity in 2-Gy gamma irradiated human PBL assessed as frequency of micronuclei at 1.8 uM treated for 2 to 19 hrs followed by compound washout measured after 72 hrs by cytochalasin-B-blocked micronucleus assay relative to control; format: functional; method in brief: as §1
PBL [6] = assay: Radioprotective activity in 2-Gy gamma irradiated human PBL assessed as incidence of micronuclei in binucleated cells at 7 uM treated for 2 to 19 hrs followed by compound washout measured after 72 hrs by cytochalasin-B-blocked micronucleus assay (reference value: 1.2 +/- 0.03); format: functional; method in brief: as §1
PBL [7] = assay: Radioprotective activity in 2-Gy gamma irradiated human PBL assessed as incidence of micronuclei in binucleated cells at 1.8 uM treated for 2 to 19 hrs followed by compound washout measured after 72 hrs by cytochalasin-B-blocked micronucleus assay (reference value: 1.2 +/- 0.03); format: functional; method in brief: as §1
PBL [8] = assay: Radioprotective activity in 2-Gy gamma irradiated human PBL assessed as binucleated cells with micronuclei at 1.8 uM treated for 2 to 19 hrs followed by compound washout measured after 72 hrs by cytochalasin-B-blocked micronucleus assay (reference value: 15.5 +/- 0.6%); format: functional; method in brief: as §1
PBL [9] = assay: Radioprotective activity in 2-Gy gamma irradiated human PBL assessed as incidence of micronuclei in 1000 binucleated cells at 3.5 uM treated for 2 to 19 hrs followed by compound washout measured after 72 hrs by cytochalasin-B-blocked micronucleus assay (reference value: 183 +/- 9.6); format: functional; method in brief: as §1
PBL [10] = assay: Radioprotective activity in 2-Gy gamma irradiated human PBL assessed as binucleated cells with micronuclei at 3.5 uM treated for 2 to 19 hrs followed by compound washout measured after 72 hrs by cytochalasin-B-blocked micronucleus assay (reference value: 15.5 +/- 0.6%); format: functional; method in brief: as §1
PBL [11] = assay: Radioprotective activity in 2-Gy gamma irradiated human PBL assessed as frequency of micronuclei at 7 uM treated for 2 to 19 hrs followed by compound washout measured after 72 hrs by cytochalasin-B-blocked micronucleus assay relative to control; format: functional; method in brief: as §1
PBL [12] = assay: Toxicity in 2-Gy gamma irradiated human PBL assessed as cytokinesis-block proliferation index at 3.5 uM treated for 2 to 19 hrs followed by compound washout measured after 72 hrs (reference value: 1.6 +/- 0.1); format: cell-based
PBL [13] = assay: Radioprotective activity in 2-Gy gamma irradiated human PBL assessed as binucleated cells with micronuclei at 7 uM treated for 2 to 19 hrs followed by compound washout measured after 72 hrs by cytochalasin-B-blocked micronucleus assay (reference value: 15.5 +/- 0.6%); format: functional; method in brief: as §1
PBL [14] = assay: Toxicity in 2-Gy gamma irradiated human PBL assessed as cytokinesis-block proliferation index at 1.8 uM treated for 2 to 19 hrs followed by compound washout measured after 72 hrs (reference value: 1.6 +/- 0.1); format: cell-based
PBL [15] = assay: Radioprotective activity in 2-Gy gamma irradiated human PBL assessed as incidence of micronuclei in binucleated cells at 3.5 uM treated for 2 to 19 hrs followed by compound washout measured after 72 hrs by cytochalasin-B-blocked micronucleus assay (reference value: 1.2 +/- 0.03); format: functional; method in brief: as §1
PBL [16] = assay: Radioprotective activity in 2-Gy gamma irradiated human PBL assessed as frequency of micronuclei at 2 uM treated for 2 to 19 hrs followed by compound washout measured after 72 hrs by cytochalasin-B-blocked micronucleus assay relative to control; format: functional; method in brief: as §1
PBL [17] = assay: Radioprotective activity in 2-Gy gamma irradiated human PBL assessed as binucleated cells with micronuclei at 1 uM treated for 2 to 19 hrs followed by compound washout measured after 72 hrs by cytochalasin-B-blocked micronucleus assay (reference value: 15.5 +/- 0.6%); format: functional; method in brief: as §1
PBL [18] = assay: Radioprotective activity in 2-Gy gamma irradiated human PBL assessed as frequency of micronuclei at 1 uM treated for 2 to 19 hrs followed by compound washout measured after 72 hrs by cytochalasin-B-blocked micronucleus assay relative to control; format: functional; method in brief: as §1
PBL [19] = assay: Radioprotective activity in 2-Gy gamma irradiated human PBL assessed as binucleated cells with micronuclei at 2 uM treated for 2 to 19 hrs followed by compound washout measured after 72 hrs by cytochalasin-B-blocked micronucleus assay (reference value: 15.5 +/- 0.6%); format: functional; method in brief: as §1
PBL [20] = assay: Radioprotective activity in 2-Gy gamma irradiated human PBL assessed as incidence of micronuclei in binucleated cells at 2 uM treated for 2 to 19 hrs followed by compound washout measured after 72 hrs by cytochalasin-B-blocked micronucleus assay (reference value: 1.2 +/- 0.03); format: functional; method in brief: as §1
PBL [21] = assay: Radioprotective activity in 2-Gy gamma irradiated human PBL assessed as frequency of micronuclei at 4 uM treated for 2 to 19 hrs followed by compound washout measured after 72 hrs by cytochalasin-B-blocked micronucleus assay relative to control; format: functional; method in brief: as §1
PBL [22] = assay: Radioprotective activity in 2-Gy gamma irradiated human PBL assessed as incidence of micronuclei in 1000 binucleated cells at 4 uM treated for 2 to 19 hrs followed by compound washout measured after 72 hrs by cytochalasin-B-blocked micronucleus assay (reference value: 183 +/- 9.6); format: functional; method in brief: as §1
PBL [23] = assay: Radioprotective activity in 2-Gy gamma irradiated human PBL assessed as incidence of micronuclei in binucleated cells at 4 uM treated for 2 to 19 hrs followed by compound washout measured after 72 hrs by cytochalasin-B-blocked micronucleus assay (reference value: 1.2 +/- 0.03); format: functional; method in brief: as §1
PBL [24] = assay: Radioprotective activity in 2-Gy gamma irradiated human PBL assessed as incidence of micronuclei in 1000 binucleated cells at 2 uM treated for 2 to 19 hrs followed by compound washout measured after 72 hrs by cytochalasin-B-blocked micronucleus assay (reference value: 183 +/- 9.6); format: functional; method in brief: as §1
PBL [25] = assay: Radioprotective activity in 2-Gy gamma irradiated human PBL assessed as incidence of micronuclei in binucleated cells at 1 uM treated for 2 to 19 hrs followed by compound washout measured after 72 hrs by cytochalasin-B-blocked micronucleus assay (reference value: 1.2 +/- 0.03); format: functional; method in brief: as §1
PBL [26] = assay: Toxicity in 2-Gy gamma irradiated human PBL assessed as cytokinesis-block proliferation index at 1 uM treated for 2 to 19 hrs followed by compound washout measured after 72 hrs (reference value: 1.6 +/- 0.1); format: cell-based
PBL [27] = assay: Radioprotective activity in 2-Gy gamma irradiated human PBL assessed as binucleated cells with micronuclei at 4 uM treated for 2 to 19 hrs followed by compound washout measured after 72 hrs by cytochalasin-B-blocked micronucleus assay (reference value: 15.5 +/- 0.6%); format: functional; method in brief: as §1
PBL [28] = assay: Toxicity in 2-Gy gamma irradiated human PBL assessed as cytokinesis-block proliferation index at 4 uM treated for 2 to 19 hrs followed by compound washout measured after 72 hrs (reference value: 1.6 +/- 0.1); format: cell-based
PBL [29] = assay: Radioprotective activity in 2-Gy gamma irradiated human PBL assessed as incidence of micronuclei in 1000 binucleated cells at 1 uM treated for 2 to 19 hrs followed by compound washout measured after 72 hrs by cytochalasin-B-blocked micronucleus assay (reference value: 183 +/- 9.6); format: functional; method in brief: as §1
PBL [30] = assay: Toxicity in 2-Gy gamma irradiated human PBL assessed as cytokinesis-block proliferation index at 2 uM treated for 2 to 19 hrs followed by compound washout measured after 72 hrs (reference value: 1.6 +/- 0.1); format: cell-based
PBL [31] = assay: Radioprotective activity in 2-Gy gamma irradiated human PBL assessed as incidence of micronuclei in 1000 binucleated cells at 7.4 uM treated for 2 to 19 hrs followed by compound washout measured after 72 hrs by cytochalasin-B-blocked micronucleus assay (reference value: 183 +/- 9.6); format: functional
Method in brief: (§2)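 Venous blood from five healthy male volunteers was gamma-irradiated at 2 Gy (0.45 Gy/min) at room temperature, then cultured. Compounds (0.8–7.4 μM final) were added after irradiation for 19 h at 37 °C. Cells were rinsed and moved to fresh RPMI 1640 for 72 h. At least 1000 binucleated cells per sample were scored for micronuclei and CBPI calculated. Analysis used one-way ANOVA with Tukey test.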

PBL [32] = assay: Radioprotective activity in 2-Gy gamma irradiated human PBL assessed as incidence of micronuclei in binucleated cells at 3.7 uM treated for 2 to 19 hrs followed by compound washout measured after 72 hrs by cytochalasin-B-blocked micronucleus assay (reference value: 1.2 +/- 0.03); format: functional; method in brief: as §1
PBL [33] = assay: Radioprotective activity in 2-Gy gamma irradiated human PBL assessed as frequency of micronuclei at 3.7 uM treated for 2 to 19 hrs followed by compound washout measured after 72 hrs by cytochalasin-B-blocked micronucleus assay relative to control; format: functional; method in brief: as §1
PBL [34] = assay: Radioprotective activity in 2-Gy gamma irradiated human PBL assessed as frequency of micronuclei at 7.4 uM treated for 2 to 19 hrs followed by compound washout measured after 72 hrs by cytochalasin-B-blocked micronucleus assay relative to control; format: functional; method in brief: as §1
PBL [35] = assay: Radioprotective activity in 2-Gy gamma irradiated human PBL assessed as binucleated cells with micronuclei at 7.4 uM treated for 2 to 19 hrs followed by compound washout measured after 72 hrs by cytochalasin-B-blocked micronucleus assay (reference value: 15.5 +/- 0.6%); format: functional; method in brief: as §1
PBL [36] = assay: Toxicity in 2-Gy gamma irradiated human PBL assessed as cytokinesis-block proliferation index at 3.7 uM treated for 2 to 19 hrs followed by compound washout measured after 72 hrs (reference value: 1.6 +/- 0.1); format: cell-based
PBL [37] = assay: Toxicity in 2-Gy gamma irradiated human PBL assessed as cytokinesis-block proliferation index at 7.4 uM treated for 2 to 19 hrs followed by compound washout measured after 72 hrs (reference value: 1.6 +/- 0.1); format: cell-based
PBL [38] = assay: Radioprotective activity in 2-Gy gamma irradiated human PBL assessed as binucleated cells with micronuclei at 3.7 uM treated for 2 to 19 hrs followed by compound washout measured after 72 hrs by cytochalasin-B-blocked micronucleus assay (reference value: 15.5 +/- 0.6%); format: functional; method in brief: as §1
PBL [39] = assay: Radioprotective activity in 2-Gy gamma irradiated human PBL assessed as incidence of micronuclei in 1000 binucleated cells at 3.7 uM treated for 2 to 19 hrs followed by compound washout measured after 72 hrs by cytochalasin-B-blocked micronucleus assay (reference value: 183 +/- 9.6); format: functional; method in brief: as §2
PBL [40] = assay: Radioprotective activity in 2-Gy gamma irradiated human PBL assessed as incidence of micronuclei in binucleated cells at 7.4 uM treated for 2 to 19 hrs followed by compound washout measured after 72 hrs by cytochalasin-B-blocked micronucleus assay (reference value: 1.2 +/- 0.03); format: functional; method in brief: as §1

OC[C@H]1O[C@@H](OCc2ccc(O)cc2)[C@H](O)[C@@H](O)[C@@H]1O
Activity (PBL [1]): 156.4 | Activity (PBL [2]): 1.7 | Activity (PBL [3]): 85.1% | Activity (PBL [4]): 159.2 | Activity (PBL [5]): 85.5% | Activity (PBL [6]): 1.2 | Activity (PBL [7]): 1.2 | Activity (PBL [8]): 13.1% | Activity (PBL [9]): 155.7 | Activity (PBL [10]): 13.1% | Activity (PBL [11]): 87% | Activity (PBL [12]): 1.8 | Activity (PBL [13]): 13.6% | Activity (PBL [14]): 1.7 | Activity (PBL [15]): 1.2

COc1cc(-c2oc3cc(O)c(OC)c(O)c3c(=O)c2O[C@@H]2O[C@H](CO)[C@@H](O)[C@H](O)[C@H]2O)ccc1O
Activity (PBL [16]): 76.1% | Activity (PBL [17]): 12.1% | Activity (PBL [18]): 77.5% | Activity (PBL [19]): 11.7% | Activity (PBL [20]): 1.2 | Activity (PBL [21]): 80.9% | Activity (PBL [22]): 148 | Activity (PBL [23]): 1.2 | Activity (PBL [24]): 139.3 | Activity (PBL [25]): 1.2 | Activity (PBL [26]): 1.6 | Activity (PBL [27]): 12.3% | Activity (PBL [28]): 1.6 | Activity (PBL [29]): 141.8 | Activity (PBL [30]): 1.6

OC[C@H]1O[C@@H](Oc2ccc(O)cc2)[C@H](O)[C@@H](O)[C@@H]1O [ARBUTIN]
Activity (PBL [1]): 191.2 | Activity (PBL [5]): 104.5% | Activity (PBL [31]): 197.2 | Activity (PBL [32]): 1.3 | Activity (PBL [33]): 103.4% | Activity (PBL [34]): 107.8% | Activity (PBL [7]): 1.3 | Activity (PBL [8]): 15.1% | Activity (PBL [35]): 15.8% | Activity (PBL [36]): 1.8 | Activity (PBL [37]): 1.6 | Activity (PBL [38]): 15% | Activity (PBL [39]): 189.3 | Activity (PBL [14]): 1.7 | Activity (PBL [40]): 1.2

From ChEMBL document CHEMBL3608301, “Phenolic Compounds from Atriplex littoralis and Their Radiation-Mitigating Activity” (J Nat Prod, 2015)
